{"data": "Measurements gathered from unrelated publications", "target": "Serine/threonine-protein kinase DCLK1 (DCLK1, Homo sapiens, UniProt O15075)", "technique": "competition with immobilised ligand", "Residues used in one study (O15075 1-740)": "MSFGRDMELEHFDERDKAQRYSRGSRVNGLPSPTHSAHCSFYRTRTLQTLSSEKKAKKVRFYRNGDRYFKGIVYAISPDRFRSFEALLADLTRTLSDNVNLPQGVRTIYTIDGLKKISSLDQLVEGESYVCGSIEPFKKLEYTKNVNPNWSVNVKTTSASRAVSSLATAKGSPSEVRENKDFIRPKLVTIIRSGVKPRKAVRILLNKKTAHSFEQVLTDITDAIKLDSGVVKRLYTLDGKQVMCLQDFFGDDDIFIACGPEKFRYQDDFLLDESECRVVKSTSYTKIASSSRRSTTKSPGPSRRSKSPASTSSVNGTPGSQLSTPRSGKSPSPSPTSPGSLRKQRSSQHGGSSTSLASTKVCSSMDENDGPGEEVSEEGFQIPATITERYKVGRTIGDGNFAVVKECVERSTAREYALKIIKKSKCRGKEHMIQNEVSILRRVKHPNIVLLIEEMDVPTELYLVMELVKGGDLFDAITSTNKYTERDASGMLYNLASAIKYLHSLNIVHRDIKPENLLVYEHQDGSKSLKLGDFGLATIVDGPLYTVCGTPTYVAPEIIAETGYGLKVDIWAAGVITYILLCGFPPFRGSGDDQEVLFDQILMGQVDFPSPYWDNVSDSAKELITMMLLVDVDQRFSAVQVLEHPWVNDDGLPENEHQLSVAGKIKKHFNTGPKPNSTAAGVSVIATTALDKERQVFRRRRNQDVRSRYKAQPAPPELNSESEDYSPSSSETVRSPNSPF", "note": "Protocols differ between the studies behind these lines."}
{"SMILES": "Cc1cc(-c2cc(C(F)(F)F)ccc2O[C@H]2C[C@@]2(CNS(=O)(=O)c2ccc([N+](=O)[O-])cc2)c2ccc(F)cc2F)[nH]n1", "test": "cell-free assay", "setting": "0.3 µM", "remaining binding [%]": 32}
{"SMILES": "c1cnn2ncc(-c3ccnc(N4CCC45COC5)n3)c2c1", "test": "binding", "setting": "1 µM", "remaining binding [%]": 82}
{"SMILES": "C[C@@H]1CN(c2ccc3ncc(-c4ccc5[nH]nc(C6CC6)c5c4)n3n2)C[C@H](C)O1", "test": "binding", "setting": "0.5 µM", "remaining binding [%]": 100}
{"SMILES": "CC(C)(C)c1ccc(-c2nc(CBr)nn2-c2cccc(O)c2)cc1", "test": "cell-free assay", "setting": "10 µM", "remaining binding [%]": 100}
{"SMILES": "COc1ncc2cc3ccccc3nc2c1C#N", "test": "cell-free assay", "setting": "5 µM", "remaining binding [%]": 98}
{"SMILES": "O=C(c1ccc(Nc2ncc(Cl)c(-c3cc4ccccc4s3)n2)cc1)N1CCC(N2CCCC2)CC1", "test": "binding", "setting": "1 µM", "remaining binding [%]": 100}
{"SMILES": "CN(CCCC(F)(F)F)c1nccc(-c2cnn3ncccc23)n1", "test": "binding", "setting": "1 µM", "remaining binding [%]": 90}
{"SMILES": "O=C(c1ccc(Nc2nccc(-c3cc4ccccc4s3)n2)cc1)N1CCC(N2CCCC2)CC1", "test": "binding", "setting": "1 µM", "remaining binding [%]": 86}
{"SMILES": "C[C@H]1CCN(c2nccc(-c3cnn4ncccc34)n2)C1", "test": "binding", "setting": "1 µM", "remaining binding [%]": 85}
{"SMILES": "CN1CCN(c2cnc3c(C4CCN(C(=O)c5ccc(OC(F)(F)F)cc5N)CC4)ncnc3c2)CC1", "test": "cell-free assay", "setting": "1 µM", "remaining binding [%]": 85}
{"SMILES": "Cc1cnc(Nc2ccc(C(=O)N3CCC(N4CCCC4)CC3)cc2)nc1-c1cc2ccccc2s1", "test": "binding", "setting": "1 µM", "remaining binding [%]": 68}
{"SMILES": "CCC(=N\\O)/C(C)=C/c1ccc(F)cc1", "test": "cell-free assay", "setting": "1 µM", "remaining binding [%]": 93}
{"SMILES": "N[C@H]1CCN(c2nccc(-c3cnn4ncccc34)n2)C1", "test": "binding", "setting": "1 µM", "remaining binding [%]": 83}
{"SMILES": "Cc1nccc(COC(=O)N2C[C@@H]3[C@@H](CNC(=O)c4ccc5[nH]nnc5c4)[C@@H]3C2)n1", "test": "cell-free assay", "setting": "1 µM", "remaining binding [%]": 90}
{"SMILES": "CC1CCCN1c1nccc(-c2cnn3ncccc23)n1 (stereo not shown)", "test": "binding", "setting": "1 µM", "remaining binding [%]": 87}
{"SMILES": "CN([C@@H]1CCc2c(CC(=O)O)c3cc(S(C)(=O)=O)ccc3n2C1)S(=O)(=O)c1ccc(F)cc1", "test": "cell-free assay", "setting": "1 µM", "remaining binding [%]": 79}
{"SMILES": "O=C(NCC1CCOCC1)c1n[nH]cc1NC(=O)c1c(F)cccc1F", "test": "binding", "setting": "1 µM", "remaining binding [%]": 75}
{"SMILES": "Cn1nc(C(=O)NCc2ccc(C(=O)O)cc2)cc1-c1ccc2[nH]ccc2c1", "test": "cell-free assay", "setting": "0.1 µM", "remaining binding [%]": 88}
{"SMILES": "COc1ccnn2ncc(-c3ccnc(N(C)C)n3)c12", "test": "binding", "setting": "1 µM", "remaining binding [%]": 80}
{"SMILES": "Nc1c(C(=O)NCc2ccc(C(=O)NCCCC3CCCCC3)cc2)cnn1-c1ccccc1", "test": "cell-free assay", "setting": "0.1 µM", "remaining binding [%]": 100}
{"SMILES": "COc1cnc(Nc2cccc(S(N)(=O)=O)c2)nc1N1CCN(c2ccccc2)CC1", "test": "binding", "setting": "1 µM", "remaining binding [%]": 92}
{"SMILES": "O=C(N1CCS(=O)(=O)CC1)N1C[C@H](c2ccc(OC(F)(F)F)cc2)C[C@H](c2nc(C3CC3)no2)C1", "test": "cell-free assay", "setting": "1 µM", "remaining binding [%]": 100}
{"SMILES": "COc1cc(C(=O)N2CCC(N3CCN(C)CC3)CC2)ccc1Nc1ncc2c(n1)N(C)c1ccccc1C(=O)N2C", "test": "binding", "setting": "10 µM", "remaining binding [%]": 4.2}
{"SMILES": "Cc1c(NC(=O)c2cc(C(N)=O)nc3cc(F)ccc23)c(C(F)(F)F)nn1Cc1ccc(C#N)cc1", "test": "cell-free assay", "setting": "1 µM", "remaining binding [%]": 85}
{"SMILES": "Nc1ncc2c(n1)-c1c([nH]c3ccc(C#CC4CC4)cc13)CCCC2", "test": "binding", "setting": "1 µM", "remaining binding [%]": 100}
